Experimental data reported in ChEMBL document CHEMBL1145287, “Docking and 3-D QSAR studies on indolyl aryl sulfones. Binding mode exploration at the HIV-1 reverse transcriptase non-nucleoside binding site and design of highly active N-(2-hydroxyethyl)carboxamide and N-(2-hydroxyethyl)carbohydrazide derivatives” (J Med Chem, 2005).

Experiments:
Conditions in all cases: Homo sapiens
MT4 [1] = assay: Concentration required for 50% protection of infected MT-4 cells from wtIIIB-HIV-1-induced cytopathogenicity was determined by the MTT method; format: functional, cell-based
How it was run: (§1)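 MT-4 cells (1 × 10⁴/well, RPMI 1640 with 10% FCS, 37 °C, 5% CO₂) were infected with HIV-1 IIIB (H9/IIIB supernatant) at an inoculum causing complete cytopathicity by day 4, across graded compound concentrations. Viability was read by MTT, with cytotoxicity run in parallel on mock-infected cells. Concentration giving 50% protection reported as the mean of three experiments.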

MT4 [2] = assay: Protection of infected MT-4 cells from wtIIIB-HIV-1-induced cytopathogenicity; format: functional, cell-based; how it was run: as §1
C8166 [3] = assay: Compound concentration required to reduce the amount of p24 by 90% in wtIIIBinfected C8166 cells; format: functional
How it was run: (§2)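 Acute infection of C8166 cells (1 × 10⁴/well, RPMI 1640 with 10% FCS, 37 °C, 5% CO₂) by HIV-1 IIIB from persistently infected H9/IIIB supernatant, with a virus inoculum sized to cause complete cytopathicity at day 4, in the presence of serially diluted compound (DMSO stock diluted in medium). p24 antigen was measured by immunoenzymatic kit. Concentration giving 90% reduction of p24 reported.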

MT4 [4] = assay: Concentration required to achieve 50% protection of infected MT-4 cells from K103N-Y181C; format: functional, cell-based
How it was run: (§3)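 MT-4 cells (1 × 10⁴/well, RPMI 1640 + 10% FCS) exposed to serial compound dilutions (200 mM DMSO stock diluted in medium), infected with enough virus to give full cytopathicity by day 4; wt IIIB from H9/IIIB supernatant, Y181C and K103N–Y181C from NNRTI-selected passages.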

C8166 [5] = assay: Concentration required to reduce the amount of p24 by 90% in C8166 cells infected with an efavirenz-resistant strain EFVR; format: functional
How it was run: (§4)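 C8166 cells (1 × 10⁴/well) with serial compound dilutions (200 mM DMSO stock diluted in medium), infected with K103R/V179D/P225H virus selected from IIIB by passage in C8166 cells with efavirenz up to 2 μM (stock 3.0 × 10⁵ CCID₅₀/mL); 37 °C incubation; p24 measured by immunoenzymatic kit; value = concentration giving 90% p24 reduction.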

C8166 [6] = assay: Concentration required to reduce the amount of p24 by 90% in wtIIIB-HIV-1-infected C8166 cells; format: functional; how it was run: as §2
MT4 [7] = assay: Compound concentration required to achieve 50% protection of infected MT-4 cells from K103N-Y181C strain was determined by the MTT method; format: functional, cell-based; how it was run: as §3
C8166 [8] = assay: Compound concentration required to reduce the amount of p24 by 90% in C8166 cells infected with an efavirenz-resistant strain EFVR carrying mutations K103R, V179D, and P225H; format: functional; how it was run: as §4
MT4 [9] = assay: Concentration required to achieve 50% protection of infected MT-4 cells from Y181C-HIV-1 strain; format: functional, cell-based; how it was run: as §3
MT4 [10] = assay: Compound concentration required to achieve 50% protection of infected MT-4 cells from Y181C strain was determined by the MTT method; format: functional, cell-based; how it was run: as §3

Structure (SMILES) | EC50 (MT4 [2]) [nM] | further results
Cc1ccc(S(=O)(=O)c2c(C(=O)NCCO)[nH]c3ccc(Cl)cc23)c(C)c1 |  | EC50 (MT4 [1]): 10 nM
CCOC(=O)C(=O)c1cc2ccccc2n1S(=O)(=O)c1cc(Cl)ccc1[N+](=O)[O-] | > 100000 | 
CCOC(=O)c1[nH]c2ccccc2c1Sc1ccccc1N | > 200000 | 
CCOC(=O)C(=O)c1cc2cc(Cl)ccc2n1S(=O)(=O)c1ccc(Cl)cc1 | > 200000 | 
NC(=O)c1c(C=O)n(S(=O)(=O)c2ccccc2)c2ccccc12 | > 32000 | 
CCOC(=O)C(=O)c1cc2cc(Cl)ccc2n1S(=O)(=O)c1cc(Cl)ccc1[N+](=O)[O-] | > 31000 | 
CC(C)OC(=O)c1c(C=O)n(S(=O)(=O)c2ccccc2)c2ccc(Cl)cc12 | > 200000 | 
Cc1ccc(S(=O)(=O)c2c(C(=O)NN)[nH]c3ccc(Cl)cc23)cc1 | 50 | 
NC(=O)c1[nH]c2ccccc2c1S(=O)(=O)c1ccccc1 | 180 | 
NNC(=O)c1[nH]c2ccc(Cl)cc2c1Sc1ccc(F)cc1 | 5000 | 
NNC(=O)c1[nH]c2ccc(Cl)cc2c1S(=O)(=O)c1ccc(Cl)cc1 | 190 | 
NNC(=O)c1[nH]c2ccccc2c1S(=O)(=O)c1ccccc1 | 530 | 
NNC(=O)c1[nH]c2ccc(Cl)cc2c1Sc1ccc(Cl)cc1 | 10000 | 
NC(=O)c1[nH]c2ccc(Cl)cc2c1S(=O)(=O)c1c(Cl)cccc1Cl | 100 | 
NC(=O)c1[nH]c2ccccc2c1Sc1cc(Cl)ccc1N | 9000 | 
Cc1cc(C)cc(S(=O)(=O)c2c(C(=O)NN)[nH]c3ccc(Cl)cc23)c1 | 130 | 
NC(=O)c1[nH]c2ccc(Cl)cc2c1S(=O)(=O)c1ccc(F)cc1 | 14 | 
NNC(=O)c1[nH]c2ccc(Cl)cc2c1S(=O)(=O)c1ccccc1 | 10 | 
Cc1ccc(Sc2c(C(=O)NN)[nH]c3ccc(Cl)cc23)cc1 | 1500 | 
CC(C)(C)c1ccc(Sc2c(C(N)=O)[nH]c3ccc(Cl)cc23)cc1 | 8000 | 
Cc1cccc(S(=O)(=O)c2c(C(N)=O)[nH]c3ccc(Cl)cc23)c1 | 1 | 

Structure (SMILES) | EC50 (MT4 [2]) [nM] | further results
NNC(=O)c1[nH]c2ccc(Cl)cc2c1Sc1ccccc1 | 550 | 
Cc1cc(C)cc(S(=O)(=O)c2c(C(N)=O)[nH]c3ccc(Br)cc23)c1 | 2 | 
CCOC(=O)c1[nH]c2ccc(Cl)cc2c1S(=O)(=O)c1ccccc1N | > 200000 | 
Cc1ccccc1Sc1c(C(N)=O)[nH]c2ccc(Cl)cc12 | 300 | 
NC(=O)c1[nH]c2ccc(Cl)cc2c1Sc1ccc(F)cc1 | 1400 | 
CC(C)c1ccc(Sc2c(C(N)=O)[nH]c3ccc(Cl)cc23)cc1 | 1900 | 
Cc1ccccc1S(=O)(=O)c1c(C(N)=O)[nH]c2ccc(Cl)cc12 | 1 | 
CCOC(=O)c1[nH]c2ccc(Cl)cc2c1S(=O)(=O)c1cc(Cl)ccc1N | 1900 | 
CC(=O)c1ccc2[nH]c(C(N)=O)c(S(=O)(=O)c3cc(C)cc(C)c3)c2c1 | 15 | 
NNC(=O)c1[nH]c2ccc(Cl)cc2c1S(=O)(=O)c1ccc(F)cc1 | 320 | 
CCOC(=O)c1[nH]c2ccc(Cl)cc2c1Sc1ccccc1N | 2300 | 
Cc1ccc(S(=O)(=O)c2c(C(N)=O)[nH]c3ccc(Cl)cc23)cc1 | 3 | 
Cc1ccc(Sc2c(C(N)=O)[nH]c3ccc(Cl)cc23)cc1 | > 450 | 
CCOC(=O)c1[nH]c2ccc(Cl)cc2c1Sc1cc(Cl)ccc1N | 2500 | 
CC(C)(C)c1ccc(S(=O)(=O)c2c(C(N)=O)[nH]c3ccc(Cl)cc23)cc1 | 130 | 
NC(=O)c1[nH]c2ccc(Cl)cc2c1Sc1c(Cl)cccc1Cl | 1200 | 
Cc1cc(C)cc(S(=O)(=O)c2c(C(N)=O)[nH]c3ccc(Cl)cc23)c1 | 4 | 
O=C1Nc2ccc(Cl)cc2[C@@](C#CC2CC2)(C(F)(F)F)O1 [EFAVIRENZ] |  | EC90 (C8166 [3]): 8 nM; EC50 (MT4 [4]): 150 nM; EC90 (C8166 [5]): 1800 nM; EC90 (C8166 [6]): 8 nM; EC50 (MT4 [7]): 150 nM; EC90 (C8166 [8]): 1800 nM
NC(=O)c1[nH]c2ccc(Cl)cc2c1S(=O)(=O)c1ccccc1 [L-737126] | 1 | EC50 (MT4 [9]): 20 nM; EC50 (MT4 [4]): 8000 nM; EC90 (C8166 [5]): 900 nM; EC90 (C8166 [6]): 0.7 nM
Cc1ccnc2c1NC(=O)c1cccnc1N2C1CC1 [NEVIRAPINE] |  | EC90 (C8166 [3]): 120 nM; EC50 (MT4 [10]): > 30000 nM; EC50 (MT4 [9]): > 30000 nM; EC50 (MT4 [4]): > 30000 nM; EC90 (C8166 [5]): > 30000 nM; EC90 (C8166 [6]): 120 nM; EC50 (MT4 [7]): > 30000 nM; EC90 (C8166 [8]): > 30000 nM
